Screens from PubChem BioAssay.
Shown are actives, neighbours in structure and some others; about 1.3% of the full set was active somewhere.
PME-1 primary – PME-1 inhibitors via competitive probe labeling, primary screen, biochemical, fluorescence polarization, FP-Rh probe, HTS; Protein phosphatase methylesterase 1 (Homo sapiens), Q9Y570; recombinant PME-1; inhibition, % at 5.9 µM; 0.53% of 320,000 active;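 active = inhibition above the campaign mean of all compounds plus 3 SD, cut at about 26% in these data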;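 also: competitive labeling of PME-1 active site by serine hydrolase directed probe; 0% = PME-1 with DMSO and 100% = wells lacking PME-1 enzyme; inhibitors block probe labeling so polarization falls and inhibition rises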
LYPLA1 counter – LYPLA1 inhibitors, primary screen, counter-screen for PME1 inhibitor project, biochemical, fluorescence polarization, FP-Rh probe ABPP. recombinant LYPLA1. inhibition, % at 5.9 µM. 0.16% of 320,000 active. Acyl-protein thioesterase 1 (Homo sapiens), O75608. AID 2174, 2009;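 active = inhibition above the mean of all tested compounds plus 3 SD, set per campaign, cut at about 14% in these data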;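 also: inhibitors block serine hydrolase probe labeling of LYPLA1 so polarization falls; 0% = enzyme with DMSO and 100% = wells lacking LYPLA1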
Fam108B inh – mouse Fam108B serine hydrolase inhibitors, primary screen, counter-screen for RBBP9 inhibitor project, biochemical, fluorescence polarization; recombinant Fam108B, FP-Rh probe fluorescence polarization; inhibition, % at 9.51 µM; 0.33% of 300,000 active; AID 1947, 2009;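 active = inhibition above the screen mean inhibition plus 3 SD, computed separately per campaign, cut at about 18% in these data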;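 also: inhibitors lower polarization as less probe binds the enzyme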
RBBP9 inh – human RBBP9 inhibitors, primary screen, biochemical, fluorescence polarization, FP-Rh probe, HTS | 0.2% of 220,000 active | inhibition, % at 7.94 µM | recombinant RBBP9 | Serine hydrolase RBBP9 (Homo sapiens), O75884;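 active = inhibition above the campaign mean of all tested compounds plus 3 SD, cut at about 14% in these data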;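 also: plate controls were DMSO wells with RBBP9 for no effect and wells lacking RBBP9 protein for full effect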
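Measured by – fluorescence polarization · Test system – RBBP9 protein · Input – 2.5 µM RBBP9 dispensing solution, before mixing · Measure – percent inhibition from mP, scaled between DMSO and no-protein wells · Benchmarks – DMSO-treated enzyme wells and wells lacking RBBP9 · Times – preincubation 30 min plus labeling 45 min at 25 °C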
LYPLA2 inh – LYPLA2 inhibitors, primary screen, counter-screen for PME1 inhibitor project, biochemical, fluorescence polarization, FP-Rh probe ABPP. Acyl-protein thioesterase 2 (Homo sapiens), O95372. recombinant LYPLA2. inhibition, % at 5.9 µM. 0.38% of 320,000 active;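 active = inhibition above the screen-wide mean plus 3 SD, limit set per campaign, cut at about 26% in these data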;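 also: 0% = LYPLA2 with DMSO and 100% = wells lacking LYPLA2 enzyme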
PAD4 inh – human PAD4 inhibitors, primary screen, biochemical, fluorescence polarization, 1536-well format | Protein-arginine deiminase type-4 (Homo sapiens), Q9UM07 | recombinant PAD4, RCA probe fluorescence polarization | inhibition, % at 6.36 µM | 0.41% of 330,000 active;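 active = percent inhibition above a cutoff equal to the mean of all tested compounds plus 3 SD, cut at about 15% in these data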;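 also: 0% = PAD4 with RCA probe and DMSO and 100% = probe without PAD4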
Target sequence (Q9UM07 whole entry, looked up): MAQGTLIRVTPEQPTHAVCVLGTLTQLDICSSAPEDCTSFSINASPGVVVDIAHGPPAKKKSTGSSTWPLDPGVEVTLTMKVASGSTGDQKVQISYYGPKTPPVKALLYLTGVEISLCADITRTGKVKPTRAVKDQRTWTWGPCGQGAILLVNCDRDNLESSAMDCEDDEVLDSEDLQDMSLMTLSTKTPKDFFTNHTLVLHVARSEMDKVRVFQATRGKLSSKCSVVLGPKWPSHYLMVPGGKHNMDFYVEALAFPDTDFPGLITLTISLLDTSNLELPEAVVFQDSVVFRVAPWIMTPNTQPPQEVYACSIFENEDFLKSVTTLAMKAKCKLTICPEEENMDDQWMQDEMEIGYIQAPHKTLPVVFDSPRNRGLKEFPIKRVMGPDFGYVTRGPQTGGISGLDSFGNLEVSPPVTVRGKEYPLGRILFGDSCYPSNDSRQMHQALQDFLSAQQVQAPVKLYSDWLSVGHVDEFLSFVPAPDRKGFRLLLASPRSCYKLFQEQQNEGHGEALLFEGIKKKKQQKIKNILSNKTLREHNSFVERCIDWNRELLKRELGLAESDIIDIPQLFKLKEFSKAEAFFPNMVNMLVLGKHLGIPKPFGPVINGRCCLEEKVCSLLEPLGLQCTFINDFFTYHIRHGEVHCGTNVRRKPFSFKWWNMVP
LYPLA1 conf – LYPLA1 inhibitors, retest, confirmation, counter-screen for PME1 inhibitor project, biochemical, fluorescence polarization, FP-Rh probe ABPP; shares compounds with LYPLA1 counter; 69% of 480 active; inhibition, % at 5.9 µM; recombinant LYPLA1; AID 2233, 2010;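 active = mean inhibition across replicates above the hit cutoff set in the primary screen, cut at about 15% in these data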;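 also: loss of FP-Rh probe labeling of LYPLA1 seen as lower polarization; 0% = LYPLA1 with DMSO and 100% = wells lacking LYPLA1 enzyme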
* hit, by the source's call; / = not tested or not shown.

SMILES	PME-1 primary	LYPLA1 counter	Fam108B inh	RBBP9 inh	LYPLA2 inh	PAD4 inh	LYPLA1 conf
CCOc1ccc(NS(=O)(=O)c2ccc(C(=O)NC3CCC(O)CC3)cc2)cc1 (stereo not drawn)	3	1	6	/	3	-1	/
COc1cc(NC(=O)C2CCC(CNc3c(N4CCC(C)CC4)c(=O)c3=O)CC2)cc(OC)c1 (stereo not drawn)	3	39*	1	-9	4	0	40*
COc1cccc(/C=N/Nc2ccc([N+](=O)[O-])cc2)c1O	6	-2	0	/	2	0	/
Cc1cc(Br)ccc1OCCCCN1CCCCC1	-2	0	1	5	5	2	/
FC(F)(F)c1nc2nncn2c2c1CCCCC2	-6	-2	1	-3	-3	0	/
Cc1ccccc1-n1c(SCC(=O)c2cc(C)n(C)c2C)nnc1-c1cccnc1	1	0	4	2	4	-4	/
Cc1csc(NC(=O)c2cc3c(C)nn(Cc4ccccc4Cl)c3s2)n1	-15	-73	-5	-11	-39	-6	/
O=C(COc1ccc(Cl)cc1)N1CCN(c2ccc([N+](=O)[O-])c(N3CCCCC3)c2)CC1	1	66*	0	-6	21	1	79*
CCn1c2ccccc2c2nnc(SCc3ccc(C(=O)OC)o3)nc21	4	15*	3	-1	5	1	22*
CCOC(=O)c1ccc(Oc2c(C)oc3c(CN4CCN(C)CC4)c(O)ccc3c2=O)cc1	-10	17*	0	-2	13	3	17*
COc1ccc(-n2cc(-c3ccccc3)c3c(NN4CCOCC4)ncnc32)cc1	0	14*	-4	0	0	-1	27*
CC(=O)c1sc(NC(=O)C2CCN(C(=O)c3ccc(F)cc3)CC2)nc1-c1ccccc1	12	20*	0	/	20	-5	29*
O=C(NCC(=O)N1CCN(c2cccc(Cl)c2)CC1)c1ccc(Br)o1	3	14*	1	/	7	2	16*
COc1cc(/C=N/NC(=O)c2cc(C3CC3)[nH]n2)ccc1O	11	0	3	-1	7	-1	/
O=P1(Nn2cnnc2)C=C(c2ccccc2)OC(c2ccccc2)=C1	-1	17*	4	-4	18	1	0
C/C(=N\NC(=O)c1nnn(-c2nonc2N)c1-c1cccs1)c1ccncc1	6	25*	-3	/	6	0	1
COc1cc(NC(=O)C2CCC(CNc3c(N4CCCCC4)c(=O)c3=O)CC2)cc(OC)c1 (stereo not drawn)	2	24*	0	3	6	4	31*
NC(=O)C1=C[C@H](c2ccc(C(F)(F)F)cc2)C[C@H](OCc2ccc(CO)cc2)O1	14	30*	3	-4	13	-7	34*
COc1cc(OC)c(OC)cc1/C=C1\Oc2cc(OCC(=O)N3Cc4ccccc4C[C@H]3C(=O)O)ccc2C1=O	-12	25*	2	/	-6	3	22*
COc1ccccc1-c1nnc(SCC(=O)NNC(=O)c2ccccc2F)n1C	-5	24*	/	/	7	2	4
COc1ccc2cc3cc(C(=O)NCc4ccco4)oc3nc2c1	-12	-5	-2	-4	5	-5	/
COCCn1c(=NC(=O)c2ccc(S(=O)(=O)N3CCOCC3)cc2)sc2cc(S(N)(=O)=O)ccc21	12	17*	-4	/	15	4	27*
COc1cccc(/C=N/NC(=O)CNC(=O)c2cccnc2)c1O	-3	0	4	/	3	1	/
Cc1ccc(C(=O)N2CCCC(C(=O)c3ccc(Oc4ccccc4)cc3)C2)cn1 (stereo not drawn)	2	2	1	-6	6	-8	/
